According to ChEMBL document CHEMBL3228001, “Rigid congeners of dopamine based on octahydrobenzo[f]quinoline: peripheral and central effects” (1979):
Calls of active or inactive are those of the source.

Experiments:
Mus musculus [1] = test: Dopaminergic activity in albino mouse assessed as induction of climbing behavior at 0.5 to 1.5 mg/kg, sc; format: functional, organism-based
Outline: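 Male albino mice (20-25 g, N = 10) received agents sc in water with 0.1% sodium metabisulfite. They were placed in perspex cages lined with wire mesh and counted as climbing when holding the wire with all four paws. Read-outs were climbing index (% time climbing in the 30 min after the first climb) and maximum single-climb time. Range given is threshold to maximal dose.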

Mus musculus [2] = test: Dopaminergic activity in albino mouse assessed as stereotyped behavior characterized by sniffing and biting at 1.5 to 4 mg/kg, sc; format: functional, organism-based
Rattus norvegicus [3] = test: Dopaminergic activity in Sprague-Dawley rat assessed as stereotyped behavior characterized by sniffing and biting at 0.5 to 2 mg/kg, sc; format: functional, organism-based
Outline: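 Male Sprague-Dawley rats in groups of 10 received agents sc, dissolved in distilled water containing 0.1% sodium metabisulfite, and were scored for stereotyped sniffing and biting. Testing ran 08:00-18:00 h in sound-proofed rooms at 21 ± 2 °C. The reported range runs from the threshold dose to the dose producing the maximum attainable response, in mg/kg sc.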

Mus musculus [4] = test: Dopaminergic activity in albino mouse assessed as induction of ipsilateral circling behavior at 0.25 to 1 mg/kg, sc; format: functional, organism-based
Outline: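 Mice received a unilateral caudate-putamen electrolesion (1.5 mA, 15 s). After 14 days they were screened with apomorphine HCl 1.0 mg/kg sc, and animals circling ≥7 ipsilateral revolutions/2 min were kept. After 7 days' recovery, agents were given sc and complete one-direction revolutions were counted manually. Lesion sites were verified histologically. Range given is threshold to maximal dose.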

Rattus norvegicus [5] = test: Dopaminergic activity in Sprague-Dawley rat assessed as biting behavior up to 50 ug administered into nucleus accumbens; format: functional, organism-based
Outline: (§1)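 Male Sprague-Dawley rats (250 ± 26 g) had guide cannulae implanted for bilateral injection into caudate-putamen and nucleus accumbens, and were used 10–14 days later. Nialamide 100 mg/kg ip was given 2 h before. Drug in N2-bubbled water (minimal DMF if needed), 1–2 µL over 60 s. Hyperactivity was read as photocell counts/5 min, stereotypy was scored, and cannula sites were checked histologically.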

Rattus norvegicus [6] = test: Dopaminergic activity in Sprague-Dawley rat assessed as hyperactivity behavior administered into nucleus caudate-putamen measured up to 25 ug from 30 to 45 mins to persisted up to 5 to 6 hrs; format: functional, organism-based; outline: as §1
Rattus norvegicus [7] = test: Dopaminergic activity in Sprague-Dawley rat assessed as hyperactivity up to 6.25 to 50 ug administered into nucleus accumbens; format: functional, organism-based; outline: as §1
Rattus norvegicus [8] = test: Dopaminergic activity in Sprague-Dawley rat assessed as stereotypic behavior administered into caudate-putamen measured up to 25 ug from 5 to 15 mins to persisted up to 5 to 6 hrs; format: functional, organism-based; outline: as §1
Rattus norvegicus [9] = test: Dopaminergic activity in Sprague-Dawley rat assessed as stereotyped behavior characterized by continous sniffing up to 12.5 to 50 ug administered into nucleus accumbens; format: functional, organism-based; outline: as §1
Mus musculus [10] = test: Dopaminergic activity in albino mouse assessed as induction of ipsilateral circling behavior up to 10 mg/kg, sc; format: functional, organism-based; set-up: dose 10 mg/kg
Outline: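 Male albino mice (30–35 g) received a unilateral caudate-putamen electrolesion (1.5 mA, 15 s) and 14 days of recovery. Only mice circling ≥7 ipsilateral revolutions/2 min after apomorphine HCl 1.0 mg/kg sc were kept, with a further 7 days of recovery. After sc dosing, complete revolutions in one direction were counted manually. Lesion sites were verified afterwards.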

Rattus norvegicus [11] = test: Dopaminergic activity in Sprague-Dawley rat assessed as hyperactivity up to 25 ug administered into caudate-putamen; format: functional, organism-based; outline: as §1
Mus musculus [12] = test: Dopaminergic activity in albino mouse assessed as stereotyped behavior characterized by sniffing and biting at up to 10 mg/kg, sc; format: functional, organism-based; set-up: dose 10 mg/kg
Outline: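 Male albino mice (20–25 g, N = 10) were dosed sc in water containing 0.1% sodium metabisulfite and scored for stereotyped sniffing and biting. Dose range runs from the threshold dose to the dose giving maximal response, in mg/kg sc.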

Rattus norvegicus [13] = test: Dopaminergic activity in Sprague-Dawley rat assessed as stereotypic behavior administered into caudate-putamen measured up to 25 ug from 5 to 15 mins to persisted up to 3 hrs; format: functional, organism-based; outline: as §1
Rattus norvegicus [14] = test: Dopaminergic activity in Sprague-Dawley rat assessed as hyperactivity behavior administered into nucleus caudate-putamen measured up to 25 ug from 30 to 45 mins to persisted up to 3 hrs; format: functional, organism-based; outline: as §1
Rattus norvegicus [15] = test: Dopaminergic activity in Sprague-Dawley rat assessed as stereotyped behavior characterized by sniffing and biting at up to 10 mg/kg, sc; format: functional, organism-based; set-up: dose 10 mg/kg
Outline: (§2)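 Male Sprague-Dawley rats, groups of 10, were dosed sc in distilled water with 0.1% sodium metabisulfite, with solvent controls. Stereotyped sniffing and biting were scored as for intracerebral tests at 21 ± 2 °C between 08:00 and 18:00 h. Dose range runs from the threshold dose to the dose giving maximal response, in mg/kg sc.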

Felis catus = test: Inhibition of electrical-stimulation of postganglionic cardioaccelerator nerve in iv dosed cat; format: functional; settings: read-out: ID50 (the source's name)
Outline: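 Cats were anaesthetised with sodium pentobarbital 30 mg/kg and ventilated. The right postganglionic cardioaccelerator nerves were stimulated with bipolar electrodes (2 Hz, 5 ms pulses, supramaximal voltage, 20–30 s trains), and heart rate was read by cardiotachometer. Doses were spaced at 0.48 log intervals, and the dose inhibiting positive chronotropic responses by 50% was calculated.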

Canis familiaris = test: Emetic activity in sc dosed dogs assessed as frequency of vomiting for 1 hr relative to apomorphine; format: functional, Canis lupus familiaris
Mus musculus [16] = test: Dopaminergic activity in albino mouse assessed as induction of climbing behavior up to 10 mg/kg, sc; format: functional, organism-based; set-up: dose 10 mg/kg
Outline: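 Male albino mice (20–25 g, N = 10) were dosed sc in water with 0.1% sodium metabisulfite and placed in wire-mesh-lined cages. A mouse counted as climbing when holding the wire with all four paws. Measures: climbing index (% time climbing in the 30 min after the first climb) and maximum single-climb time. Doses run from threshold to maximal response.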

Rattus norvegicus [17] = test: Dopaminergic activity in Sprague-Dawley rat assessed as stereotyped behavior characterized by continous sniffing up to 25 ug administered into caudate-putamen; format: functional, organism-based; outline: as §1
Rattus norvegicus [18] = test: Dopaminergic activity in Sprague-Dawley rat assessed as stereotyped behavior characterized by sniffing and biting at 1 to 10 mg/kg, sc; format: functional, organism-based; outline: as §2

Compound | Activity (Mus musculus [1]) | Activity (Mus musculus [2]) | Activity (Rattus norvegicus [3]) | Activity (Mus musculus [4]) | Activity (Rattus norvegicus [5]) | Activity (Rattus norvegicus [6]) | Activity (Rattus norvegicus [7]) | Activity (Rattus norvegicus [8]) | Activity (Rattus norvegicus [9]) | Activity (Mus musculus [10]) | Activity (Rattus norvegicus [11]) | Activity (Mus musculus [12]) | Activity (Rattus norvegicus [13]) | Activity (Rattus norvegicus [14]) | Activity (Rattus norvegicus [15]) | ED50 (Felis catus) [µmol/kg] | fold change (FC) (Canis familiaris) | Activity (Mus musculus [16]) | Activity (Rattus norvegicus [17]) | Activity (Rattus norvegicus [18])
CN1CCc2cccc3c2[C@H]1Cc1ccc(O)c(O)c1-3 | Active | Active | Active | Active | – | – | – | – | – | – | – | – | – | – | – | – | – | – | – | –
NCCc1ccc(O)c(O)c1 | – | – | – | – | inactive | Active | Active | Active | Active | – | – | – | – | – | – | – | – | – | – | –
Oc1ccc2c(c1O)CC[C@@H]1NCCC[C@H]21 (relative stereo) | – | – | – | – | – | – | inactive | – | inactive | inactive | inactive | inactive | Active | Active | inactive | 0.027 | 0.024 | inactive | inactive | –
CCN1CCC[C@@H]2c3ccc(O)c(O)c3CC[C@@H]21 (relative stereo) | – | – | – | – | – | – | Active | – | Active | inactive | Active | inactive | Active | Active | inactive | – | 0.053 | inactive | – | –
Oc1ccc2c(c1O)CC[C@H]1NCCC[C@H]21 (relative stereo) | – | – | – | – | – | – | inactive | – | inactive | inactive | Active | inactive | Active | Active | – | 0.0007 | 4.5 | inactive | Active | Active
